The results in this text go back to ChEMBL document CHEMBL4118165, “Synthesis and kinetic evaluation of ethyl acrylate and vinyl sulfone derived inhibitors for human cysteine cathepsins” (Bioorg Med Chem Lett, 2018).

The target in assay [1] is T1, Cathepsin K (Homo sapiens) (UniProt P43235).
T1 sequence (whole entry): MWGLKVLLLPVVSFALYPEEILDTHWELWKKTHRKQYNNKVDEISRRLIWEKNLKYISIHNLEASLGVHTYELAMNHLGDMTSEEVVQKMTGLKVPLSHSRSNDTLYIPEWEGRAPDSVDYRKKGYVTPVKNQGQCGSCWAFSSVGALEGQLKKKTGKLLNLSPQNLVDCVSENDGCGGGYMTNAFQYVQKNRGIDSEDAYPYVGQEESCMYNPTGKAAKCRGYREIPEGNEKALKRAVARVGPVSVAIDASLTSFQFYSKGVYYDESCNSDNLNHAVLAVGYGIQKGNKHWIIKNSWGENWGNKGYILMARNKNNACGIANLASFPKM
Nature of the assay: Irreversible inhibition of human cathepsin K using Z-Leu-Arg-AMC as substrate by fluorimetric analysis. The note with it: TDE = time-dependent effect.

Assay [2] deals with Cathepsin S (Homo sapiens) (UniProt P25774). Nature of the assay: Irreversible inhibition of human cathepsin S using Z-Phe-Arg-AMC as substrate assessed as ratio of Kinac/Ki after 10 to 80 mins by fluorimetric analysis.
The target in assay [3] is Procathepsin L (Homo sapiens) (UniProt P07711). Nature of the assay: Irreversible inhibition of human cathepsin L using Z-Phe-Arg-pNA as substrate by photometric analysis. The note with it: TDE = time-dependent effect.
Assay [4] shares this target. Nature of the assay: Irreversible inhibition of human cathepsin L using Z-Phe-Arg-pNA as substrate assessed as ratio of Kinac/Ki after 10 to 80 mins by photometric analysis.
In assay [5] the target is Cathepsin B (Homo sapiens) (UniProt P07858). Nature of the assay: Irreversible inhibition of human cathepsin B using Z-Arg-Arg-pNA as substrate by photometric analysis. The note with it: TDE = time-dependent effect. Put shortly: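 Human cathepsin B assayed photometrically at 405 nm, 37 °C, pH 6.0. […] Progress curves were fitted by non-linear regression to get kobs, and kinac/Ki was derived with correction for substrate competition ([S]/Km).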

Assay [6] has as its target T1, Cathepsin K (Homo sapiens). The experiment in a line: Irreversible inhibition of human cathepsin K using Z-Leu-Arg-AMC as substrate assessed as ratio of Kinac/Ki after 10 to 80 mins by fluorimetric analysis.
Assay [7] has as its target Cathepsin S (Homo sapiens) (UniProt P25774). The experiment in a line: Irreversible inhibition of human cathepsin S using Z-Phe-Arg-AMC as substrate by fluorimetric analysis. The note with it: TDE = time-dependent effect. In short, it runs like this: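 Human cathepsin S monitored fluorimetrically (ex 360, em 440 nm) at 25 °C, pH 6.0. […] Progress curves were fitted non-linearly for kobs, and kinac/Ki was calculated including the [S]/Km competition term.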

Assay [8] concerns the target Cathepsin B (Homo sapiens) (UniProt P07858). The experiment in a line: Irreversible inhibition of human cathepsin B using Z-Arg-Arg-pNA as substrate assessed as ratio of Kinac/Ki after 10 to 80 mins by photometric analysis.

Chain of Procathepsin L (Homo sapiens) (P07711 114-333 limits assumed): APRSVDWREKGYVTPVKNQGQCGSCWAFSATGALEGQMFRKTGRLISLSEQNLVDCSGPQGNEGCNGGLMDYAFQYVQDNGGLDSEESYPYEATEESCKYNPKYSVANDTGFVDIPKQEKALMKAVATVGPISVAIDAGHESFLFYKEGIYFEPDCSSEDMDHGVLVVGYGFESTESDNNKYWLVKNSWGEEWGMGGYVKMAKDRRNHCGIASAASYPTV
Chain of Cathepsin S (Homo sapiens) (P25774 115-331 limits assumed): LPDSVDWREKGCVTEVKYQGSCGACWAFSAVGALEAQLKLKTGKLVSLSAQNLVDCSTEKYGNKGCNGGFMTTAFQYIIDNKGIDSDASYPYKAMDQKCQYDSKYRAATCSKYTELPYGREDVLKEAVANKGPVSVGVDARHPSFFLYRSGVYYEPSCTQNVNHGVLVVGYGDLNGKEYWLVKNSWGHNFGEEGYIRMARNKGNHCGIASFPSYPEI

As to `CCOC(=O)/C=C/CNC(=O)[C@H](Cc1ccccc1)NC(=O)CCNC(=O)OC(C)(C)C`, the inhibition result in assay [1], in assay [3], in assay [5] and in assay [7] was “Tde” in each case. Moreover, the Ratio in assay [2] was 879 M⁻¹ s⁻¹; in assay [4], 3540 M⁻¹ s⁻¹; in assay [6] it was 759 M⁻¹ s⁻¹; in assay [8], 2660 M⁻¹ s⁻¹.

`CCOC(=O)/C=C/CNC(=O)[C@H](Cc1ccccc1)NC(=O)COCCOCCNC(=O)OC(C)(C)C`: the inhibition result in assay [1], in assay [3], in assay [5] and in assay [7] was “Tde” in each case. Further, the Ratio in assay [2] was determined as 557 M⁻¹ s⁻¹; in assay [4] it was 652 M⁻¹ s⁻¹; in assay [6] it was 297 M⁻¹ s⁻¹; in assay [8] it was 348 M⁻¹ s⁻¹.

For the compound `CCOC(=O)/C=C/CNC(=O)[C@H](Cc1ccccc1)NC(=O)OC(C)(C)C`, the inhibition result in assay [1], in assay [3], in assay [5] and in assay [7] was “Tde” in each case. Besides, the Ratio in assay [2] turned out to be 525 M⁻¹ s⁻¹; in assay [4] it was 1120 M⁻¹ s⁻¹; in assay [6], 752 M⁻¹ s⁻¹; in assay [8] it was 3660 M⁻¹ s⁻¹.

`CC(C)C[C@H](NC(=O)OC(C)(C)C)C(=O)NC/C=C/S(=O)(=O)c1ccccc1`: the inhibition result in assay [1], in assay [3], in assay [5] and in assay [7] was “Tde” throughout. For the same compound, the Ratio in assay [2] was found to be 28400 M⁻¹ s⁻¹; in assay [4], 879 M⁻¹ s⁻¹; in assay [6], 18300 M⁻¹ s⁻¹; in assay [8], 85.1 M⁻¹ s⁻¹.

In the case of `CC(C)(C)OC(=O)NCCC(=O)N[C@@H](Cc1ccccc1)C(=O)NC/C=C/S(=O)(=O)c1ccccc1`, the inhibition result in assay [1], in assay [3], in assay [5] and in assay [7] was “Tde” throughout. The Ratio is 13100 M⁻¹ s⁻¹ in assay [2], 12800 M⁻¹ s⁻¹ in assay [4], 2230 M⁻¹ s⁻¹ in assay [6] and 214 M⁻¹ s⁻¹ in assay [8].

On to `CC(C)(C)OC(=O)N[C@@H](Cc1ccccc1)C(=O)NC/C=C/S(=O)(=O)c1ccccc1`, for which the inhibition result in assay [1], in assay [3], in assay [5] and in assay [7] was “Tde” each time. The Ratio in assay [2] turned out to be 7960 M⁻¹ s⁻¹; in assay [4] it was 5880 M⁻¹ s⁻¹; in assay [6], 1320 M⁻¹ s⁻¹; in assay [8], 378 M⁻¹ s⁻¹.

As to `CCOC(=O)/C=C/CNC(=O)[C@H](CC(C)C)NC(=O)OC(C)(C)C`, the inhibition entry in assay [1], in assay [3], in assay [5] and in assay [7] was “Tde” each time. Moreover, the Ratio in assay [2] was 6600 M⁻¹ s⁻¹; in assay [4], 1280 M⁻¹ s⁻¹; in assay [6], 11600 M⁻¹ s⁻¹; in assay [8] it was 3090 M⁻¹ s⁻¹.

As for `CC(C)C[C@H](NC(=O)COCCOCCNC(=O)OC(C)(C)C)C(=O)NC/C=C/S(=O)(=O)c1ccccc1`, the inhibition entry in assay [1], in assay [3], in assay [5] and in assay [7] was “Tde” in each case. In addition, the Ratio in assay [2] was found to be 11900 M⁻¹ s⁻¹; in assay [4], 3310 M⁻¹ s⁻¹; in assay [6], 25.5 M⁻¹ s⁻¹; in assay [8], 150 M⁻¹ s⁻¹.

Consider `CC(C)C[C@H](NC(=O)CCNC(=O)OC(C)(C)C)C(=O)NC/C=C/S(=O)(=O)c1ccccc1`, for which the inhibition result in assay [1], in assay [3], in assay [5] and in assay [7] was “Tde” in each case. Moreover, the Ratio was determined as 30600 M⁻¹ s⁻¹ in assay [2], 671 M⁻¹ s⁻¹ in assay [4], 12500 M⁻¹ s⁻¹ in assay [6] and 58.3 M⁻¹ s⁻¹ in assay [8].

Take `CCOC(=O)/C=C/CNC(=O)[C@H](CC(C)C)NC(=O)CCNC(=O)OC(C)(C)C`: the inhibition result in assay [1], in assay [3], in assay [5] and in assay [7] was “Tde” each time. Moreover, the Ratio is 2590 M⁻¹ s⁻¹ in assay [2], 554 M⁻¹ s⁻¹ in assay [4], 2890 M⁻¹ s⁻¹ in assay [6] and 248 M⁻¹ s⁻¹ in assay [8].
